PglD DTNB: blocks C. jejuni PglD acetyltransferase activity; purified PglD enzyme, DTNB colorimetric CoA detection; inhibition, % at 12.5 µM; 360,000 compounds, 0.098% hits; AID 602405; in the data active means inhibition above about 16%, passing the limit was not always enough; inconclusive means no clear call, values can overlap the other calls
PGC1a acetyl inh: PGC1a acetylation modulation, inhibitor mode | U2OS PGC1a acetylation, AlphaScreen anti-acetyl-lysine; with virally co-expressed GCN5 acetyltransferase | inhibition, % at 15.6 µM | 350,000 compounds, 0.17% hits;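 active means every replicate shows inhibition of at least 40%; inconclusive means mean inhibition at least 40% but some replicate below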;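 further: 0% = neutral control wells and 100% = positive control wells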
HIV Env fusion: HIV envelope-mediated fusion inhibition. HeLa-JRFL Env/CEM21 cell fusion, luciferase. inhibition, % at 12.3 µM. 360,000 compounds, 1.1% hits. AID 651610;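 active means mean replicate inhibition score of at least 50 and every replicate individually at or above 50; inconclusive means only one of the two criteria met; inactive means mean below 50 and not all replicates reaching 50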;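 further: 0% = plate neutral controls and 100% = maraviroc near 300 nM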
FN deposition inh: fibronectin deposition inhibition. AH1F fibroblasts, Alexa488-fibronectin deposition fluorescence, overnight. inhibition, % at 12.6 µM. 350,000 compounds, 0.086% hits. AID 743247;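 active means mean inhibition across replicates of 30% or more, regardless of how many single replicates reach that level; inconclusive means mean under 30% yet at least half of replicates reach 30%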;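 further: positive control wells lacked labelled fibronectin entirely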
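Assay system: AH1F fibroblast monolayer, labelled fibronectin deposition. Amount: 10000 cells per well. Also added: labelled fibronectin 24 nM. Compound: single-point pinned compound. Incubation: cell attachment 1 h, compound and FN exposure overnight. Detection: fluorescence after three HBSS washes, excitation 485 nm, emission 525 nm. Read-out: inhibition of fibronectin deposition signal.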
DENV2 CPE rescue: protects cells from dengue virus 2 cytopathic effect; DENV2-infected cells, cytopathic effect rescue, plate reader; CPE inhibition, % at 9.99 µM; 350,000 compounds, 1.7% hits; AID 651640; in the data active means CPE inhibition above about 20%, passing the limit was not always enough; inconclusive means no clear call, values can overlap the other calls; tested in BHK-21 cells;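 further: 0% = median of neutral control wells and 100% = median of positive control wells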
Ecoli rRNA inh: inhibitors of bacterial rRNA selective over humanized ribosomes | E. coli WT GFP vs humanized-ribosome RFP mutants, fluorescence, 24 h; hits give low values; DMSO median 0, no signal -100 | GFP signal change (wild-type ribosome), % (no concentration beside the values) | 350,000 compounds, 1.6% hits;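 active means significant combined selectivity score with lowered wild-type GFP, culture density cut under 30%, mutant RFP and density less affected; inactive means any of these conditions unmet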
Starred values were filed as active, the others as inactive; ? = inconclusive; / = no result shown; ! = not confirmed by another sample; [ ] = another dose, or the depositor's remark. Shown are actives, neighbours in structure and some others; about 3.5% of the full set was active somewhere.

SMILES	PglD DTNB	PGC1a acetyl inh	HIV Env fusion	FN deposition inh	DENV2 CPE rescue	Ecoli rRNA inh
COc1ccccc1CNC(=O)C[C@@H]1C[C@@H]2c3cc(NC(=O)c4cccnc4)ccc3O[C@@H]2[C@@H](CO)O1	2	-6	0[16.7 µM]	/	4	1
COc1ccc(CN(C(=O)c2ccc(C)cc2)c2cccc(N)c2)cc1	-1	-2	7	-11	38*	-4
C/C=C/c1ccc([C@H]2[C@@H](CO)N(C(=O)CC)[C@H]2CN(C)C(=O)NC(C)C)cc1	/	/	/	-14	9	1
COCCOC(=O)N1C(=O)[C@@]2(c3cc(C#CCCO)ccc31)[C@H](C(N)=O)[C@H]1C(=O)O[C@H](c3ccccc3)[C@H](c3ccccc3)N1[C@@H]2c1ccc(OCCO)cc1	-1	4	5[16.7 µM]	/	1	/
Oc1cc2c(cc1O)[C@@H](c1ccccc1)CNCC2	4	-2	-5	6	-1	/
Cc1ccc2ccccc2c1COC(=O)c1nonc1N	-1	1	/	/	/	-23*
O=C(O)C/C(=C\c1ccc(N2CCOCC2)c([N+](=O)[O-])c1)c1nc2ccccc2s1	-3	3	8	-9	5	-25*
COc1cccc(Cn2cccc(NC(=O)Nc3cccc(C#N)c3)c2=O)c1	/	/	27	14	-2	3
CO[C@H]1CN(C)C(=O)c2ccc(NC(=O)Nc3ccccc3F)cc2OC[C@@H](C)N(C(C)=O)C[C@H]1C	0	5	-4[16.7 µM]	/	-4	-2
Cc1cccc(C(=O)Nc2ccc(C(=O)/C=C/c3cccnc3)cc2)c1	2	54*	-32	9	/	/
CCNC(=S)N/N=C/c1cc(C)ccc1C	/	/	-18	-3	7	3
CCSc1nnc(CSc2ncccn2)n1C	/	/	-7	-1	1	15
COC(=O)CCN(Cc1ccccc1)S(=O)(=O)c1ccccc1Br	18	-2	17	-15	2	-9
O=C(Nc1ccc2c(c1)[C@H]1C[C@@H](CC(=O)N3CCCCC3)O[C@@H](CO)[C@H]1O2)C1CCC1	0	-6	21[16.7 µM]	2	26*	0
CCCCNC(=O)C[C@H]1C[C@@]2(C(=O)OC)C(=C[C@H](C(C)(C)C)O[C@@H]2C)N(CCC2=CCCCC2)C1=O	/	/	72*	-6	-8	3
CCCC#Cc1ccc([C@@H]2[C@@H](CO)N3C(=O)CN(S(=O)(=O)Cc4ccccc4)C[C@@H]23)cc1	/	-5	/	/	?	-25
CCCCNC(=S)Nc1ccccc1Cc1ccccc1	-4	-14	6	11	-7	-43*
Cc1noc(C)c1S(=O)(=O)N(C)C[C@@H]1OCCCC[C@@H](C)Oc2ccc(NS(=O)(=O)c3ccc(Cl)cc3)cc2C(=O)N([C@@H](C)CO)C[C@H]1C	5	-18	11[16.7 µM]	/	36*	-4
CCN(CC)CCN(C(=O)c1cc2ccccc2cc1OC)c1nc2ccc(OC)cc2s1	2	3	11	2	0	-35
CC1=CC(=O)C=C(C)C1=NOC(=O)/C=C\c1ccccc1	/	/	11	-10	-2	0
COc1ccc(CN(C)C[C@H]2OCCCC[C@@H](C)Oc3ccc(NC(=O)CCC(F)(F)F)cc3C(=O)N([C@@H](C)CO)C[C@H]2C)cc1	-3	0	-12[16.7 µM]	/	2	2
CCc1c(C(=O)NC2CCCCC2)[nH]c(C)c1C(C)=O	6	93*	-75	5	/	/
C[C@@H]1CN([C@H](C)CO)C(=O)Cc2cc(NC(=O)Nc3ccc(C(F)(F)F)cc3)ccc2O[C@@H]1CN(C)Cc1ccc(Oc2ccccc2)cc1	1	-10	8[16.7 µM]	/	-6	2
CCO[C@H]1OC(C(=O)N2CCN(Cc3ccc4c(c3)OCO4)CC2)=C[C@@H](c2ccc3c(c2)OCO3)[C@@H]1CCCO	-2	-4	2[16.7 µM]	-13	0	-22*
COC(=O)Cc1ccc(OC2(C)CCN(Cc3csc4ccccc34)C2)cc1 (stereo not given)	-1	13	52	-2	26*	-3
SMILES	PglD DTNB	PGC1a acetyl inh	HIV Env fusion	FN deposition inh	DENV2 CPE rescue	Ecoli rRNA inh
COc1ccccc1-c1ccc([C@@H]2[C@H](CO)N3CCCCN(S(=O)(=O)c4cn(C)cn4)C[C@@H]23)cc1	0	-3	/	/	-7	1
COc1c(-c2ccc(O)cc2)oc2cc(O)cc(O)c2c1=O	-6	-11	/	/	7	-20*
CCOc1cc(/C=N/NC(=O)C(N)=O)cc(Br)c1O	/	/	-37	0	6	/
CN1c2ccc(-c3ccccc3F)cc2[C@H]2[C@H](CCN2C(=O)NC2CCCCC2)[C@@H]1CO	/	-13	/	-6	-24	-11
COc1ccc(Cl)cc1C(Nc1cccnc1)c1ccc2cccnc2c1O (stereo not given)	/	15	-26	-1	4	-23*
Cc1ccc(NC(=O)CN(C)C(=O)Cc2coc3cc(C)c(C)cc23)cc1	-1	-14	-30	/	-1	-23*
C[C@@H]1CN([C@H](C)CO)S(=O)(=O)c2ccc(C#Cc3ccccc3)cc2O[C@H]1CN(C)S(C)(=O)=O	0	2	28[16.7 µM]	/	2	-6
CO[C@H]1CN(C)C(=O)c2ccc(NC(C)=O)cc2OC[C@@H](C)N(S(=O)(=O)c2cn(C)cn2)C[C@@H]1C	-3	0	/	-4	26*	5
O=C(C[C@H]1C=C[C@@H](NC(=O)C2CC2)[C@@H](CO)O1)NC1CCC1	3	2	10[16.7 µM]	-2	-4	1
CC(=O)N(C)C[C@H]1Oc2cc(C#CC3CC3)ccc2S(=O)(=O)N([C@H](C)CO)C[C@H]1C	/	7	4[16.7 µM]	-7	/	-1
COc1ccc(NC(=O)Nc2ccc3c(c2)C(=O)N([C@@H](C)CO)C[C@H](C)[C@H](CN(C)Cc2ccc(C(=O)O)cc2)OCCCC[C@@H](C)O3)cc1	8	10	38[16.7 µM]	/	59*	1
Cc1nn(S(=O)(=O)c2cccs2)c(C)c1Sc1ccc([N+](=O)[O-])cc1	-1	-6	97*	3	/	-13
O=C(c1ccc2ccccc2n1)N1CCN(S(=O)(=O)c2ccc(Cl)cc2)CC1	-1	4	56*	2	0	-7
